Experimental findings from PubChem BioAssay AID720508 (The Scripps Research Institute Molecular Screening Center, 2013) are described below.

Screen size: about 370,000 compounds; about 500 (0.14%) were called active.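 How the source made its calls: active means inhibition above the mean of compounds falling within the control limits plus 3 SD of them (cut at about 14% in these data); inactive means the rest.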 The full list was thinned out, with actives kept by preference.

The inhibition is the change of the read-out against control, counted positive when it falls.

This assay deals with Fibrinogen beta chain (Homo sapiens) (UniProt P02675). The assay can be described thus: inhibitors of Tn7 peptide binding to fibrin DD(E), primary screen, biochemical, fluorescence polarization, human fibrin, Tn7 probe (AID 720508).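 Further: 0% = plate median of compound wells and 100% = 10 µM Aha-Tn7 peptide.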 Particulars: FP displacement of FITC-Tn7 peptide from fibrin DD(E); at 8.3 µM; hits give high values; 0% = median of compound wells per plate. Put shortly: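 Measure: % inhibition scaled between sample-field median and high-control FP; Test system: human fibrin DD(E); Quantity: 2 µM final DD(E) protein; Doses: one dose, 8.3 µM nominal; Schedule: compound with protein 10 min, then 3 h after probe, room temperature; Detection: fluorescence polarization; Medium: Tris buffer with calcium and detergent, pH 7.8.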
Fibrinogen beta chain (Homo sapiens), sequence (P02675 whole entry, looked up): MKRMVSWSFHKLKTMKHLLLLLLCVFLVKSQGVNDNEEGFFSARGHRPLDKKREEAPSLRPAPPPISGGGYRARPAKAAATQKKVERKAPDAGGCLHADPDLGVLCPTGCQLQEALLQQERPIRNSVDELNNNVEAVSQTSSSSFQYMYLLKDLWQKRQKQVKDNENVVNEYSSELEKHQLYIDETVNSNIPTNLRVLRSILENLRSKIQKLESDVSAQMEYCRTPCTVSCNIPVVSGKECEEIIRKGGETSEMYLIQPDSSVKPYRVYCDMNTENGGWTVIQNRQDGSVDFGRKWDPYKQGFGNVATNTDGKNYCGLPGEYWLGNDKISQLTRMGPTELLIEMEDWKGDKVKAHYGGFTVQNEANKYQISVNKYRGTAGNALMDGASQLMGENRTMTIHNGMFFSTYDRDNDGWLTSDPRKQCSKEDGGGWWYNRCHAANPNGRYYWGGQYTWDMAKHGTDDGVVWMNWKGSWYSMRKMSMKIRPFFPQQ
(In general: In fluorescence polarisation assays a small probe gives low polarisation when free and higher when bound to something large.)
Turning to `COc1cccc(NC(=O)CN(C)CC(=O)c2c(N)n(Cc3ccccc3)c(=O)n(C)c2=O)c1`, the inhibition was -1.38% (inactive).
In the case of `Clc1ccc(CN2CCCCCC2)cc1Cl`, the inhibition was 1.42% (inactive).
Under `COCCCNC(=O)Cc1ccc(-n2c(C)nc3cccnc32)cc1` stands 1.6% (inactive).
Under `COc1ccc(C(=O)OCC(=O)NCC2CCCO2)cc1[N+](=O)[O-]` (stereo unspecified) stands 2.02% (inactive); under `Cc1cc(=O)[nH]c2nnnn12`, -1.23% (inactive).
In the case of `CCCNC(=O)C(=O)Nc1cc2c3c(c1)CCC(=O)N3CCC2`, the inhibition was 0.54% (inactive).
As for `CCc1nc2c(OCc3ccc(F)c(F)c3)cccn2c1N(C)C(=O)c1ccco1`, the figure is 7.1% (inactive).
Under `CC(C)c1nnc(NC(=O)CCC(=O)N2CCN(c3cccc(Cl)c3)CC2)s1` stands 3.33% (inactive); under `O=S(=O)(NCC1CCCO1)c1cnc(Cl)c(Cl)c1` (stereo unspecified), 0.79% (inactive); under `Cc1ccc(NS(=O)(=O)c2ccc3c(c2)NC(=O)CO3)cc1`, 2.86% (inactive).
Under `O=S1(=O)c2c(cccc2N2CC[C@H](O)C2)O[C@@H]2CCN1C2` stands 4.53% (inactive).
`Oc1ccc2ccc3cccc[n+]3c2c1`: the inhibition is 62.8% (active).
Under `CSCC[C@H](NC(=O)NCc1cccs1)C(=O)O` stands 1.72% (inactive); under `CC(=O)c1ccc(NC(=O)CCNS(=O)(=O)c2cc(Br)cnc2N)cc1`, 1.85% (inactive); under `CC(Sc1ccc(S(=O)(=O)N2CCN(C)CC2)cn1)C(=O)NC1CCCC(C)C1C` (stereo unspecified), 4.47% (inactive).
On to `CC(C)C[C@H]1CNC(=S)N1C[C@H]1CCCN1C[C@H](Cc1ccc(O)cc1)N1C[C@H](Cc2ccc(O)cc2)N(CC2CCCCC2)C1=S`, for which the inhibition was -3.09% (inactive).
As for `NC(=O)c1ccc(N2CCCC2)nc1`, the figure is 2.52% (inactive); as for `CN1C(=O)c2cccc3c(N)ccc(c23)C1=O`, 24.4% (active).
Under `CCCCOC(=O)NCN1C(=O)C2C3C=CC(C3)C2C1=O` (stereo unspecified) stands 12.4% (inactive); under `COc1ccc(C(=O)N(C)Cc2ccc(OC)c(OC)c2OC)cc1S(=O)(=O)N1CCOCC1`, -8.78% (inactive); under `CCN(CC)C(=O)CSC(Nc1cccc(F)c1)=C(C#N)C#N`, 2.96% (inactive).
Under `CC1(C)CC(=O)c2sc(N)nc2C1` stands -0.75% (inactive); under `COc1ccc(S(=O)(=O)N2CCN(C(C)C(=O)Nc3ccc(C(C)C)cc3)CC2)cc1` (stereo unspecified), 2.11% (inactive); under `Cc1cc2nc3c(=O)n(Cc4ccccc4)c(=O)[nH]c3nc2cc1N`, 25.7% (active).
For the compound `COc1ccc(NC2CC(=O)N(C)C2=O)cc1` (stereo unspecified), the inhibition was 0.3% (inactive).
As for `N#CCSc1ccccc1NC(=O)CN1C(=O)NC(CCc2ccccc2)C1=O` (stereo unspecified), the figure is -8.31% (inactive).
Under `NC1=NC(=O)C(Cc2cccc(Cl)c2)S1` (stereo unspecified) stands 2.82% (inactive).
On to `O=S(=O)(c1cccc(-c2nnc(SC(F)F)n2-c2ccccc2)c1)N1CCCCC1`, for which the inhibition was 3.4% (inactive).
As for `C=CCOc1c2ccc(C(=O)N(CC)c3ccc(OC)cc3)cc2nn1C`, the figure is 1.93% (inactive).
Regarding `O=C(CSc1nnc(-c2ccccn2)n1-c1ccc(Cl)cc1)Nc1ccccc1-c1ccccc1`, the inhibition was 14% (active).
As for `COc1cc2nc(CN(C)Cc3ccc(F)cc3)[nH]c(=O)c2cc1OC`, the inhibition is -5.44% (inactive).
As for `Cc1cc(C)c2cc(CN(Cc3cccs3)Cc3nnnn3CC3CCCO3)c(=O)[nH]c2c1` (stereo unspecified), the figure is -1.42% (inactive); as for `CN1c2ccc(C=O)c3c(C=O)ccc(c23)N(C)C1(C)C`, 16.9% (active); as for `CC(C)=CCCC1(C)C=Cc2c(ccc3c2[nH]c2cc(O)c(C)cc23)O1` (stereo unspecified), -5.67% (inactive).
On to `CCNC(=O)c1cccc(NC(=O)C2CC(=O)N(CCc3ccccc3)C2)c1` (stereo unspecified), for which the inhibition was 8.78% (inactive).
For `CN(C)S(=O)(=O)c1ccc(N/C=C(\[N+](=O)[O-])S(=O)(=O)c2ccccc2)cc1`, the inhibition is -0.82% (inactive).
As for `O=C(CSc1nncn1-c1cccnc1)N1CCOCC1`, the figure is -3.73% (inactive); as for `CCC(C)[C@H](NC(=O)N1c2ccccc2NC(=O)[C@@H]1C(C)C)C(=O)N[C@@H](Cc1ccccc1)C(=O)O` (stereo partly specified), -4.14% (inactive).
As for `CO[C@H]1[C@@H]2C=CO[C@@H](O[C@H]3O[C@@H](CO)[C@H](O)[C@@H](O)[C@@H]3O)[C@@H]2[C@@]2(CO)O[C@@H]12`, the figure is -5.28% (inactive); as for `O=C(Nc1ccc2c(c1)OCO2)c1sc2cc(Cl)ccc2c1Cl`, 6.59% (inactive).
Under `Nc1ccc2nc3c(=O)[nH]c(=S)[nH]c3nc2c1` stands 7.86% (inactive); under `Cc1ccc(-c2nc(-c3cccnc3)sc2CC(=O)Nc2ccc(C)c(Cl)c2)cc1`, -4.07% (inactive); under `COc1ccc(-c2csc(C(O)c3cccc(Cl)c3)n2)cn1` (stereo unspecified), -9.22% (inactive).
On to `CC(C)CC(=O)c1c[nH]c(C(=O)NCc2ccccc2)c1`, for which the inhibition was -1.06% (inactive).
Under `CCCCNC(=O)C[C@@H]1C[C@@]2(C(=O)OCC)CCC=C2N(Cc2cccc3ccccc23)C1=O` stands -3.28% (inactive); under `CCC(=O)Nc1cccc(C2=NOC3(C2)C[C@@H](C(N)=O)N(C(=O)c2cc([N+](=O)[O-])cc([N+](=O)[O-])c2C)C3)c1` (stereo partly specified), -4.25% (inactive).
`Cc1ccc(C)c(NS(=O)(=O)c2c(C)[nH]c(C)c2C(=O)N2CCCCC2)c1`: the inhibition was -9.23% (inactive).
Under `CCOC(=O)c1ccc(NC(=O)c2ccc(NC(=O)C3CCCO3)cc2)cc1` (stereo unspecified) stands 8.18% (inactive); under `Cc1ccc(OCc2nc(C#N)c(N3CCCC3)o2)cc1`, 0.61% (inactive); under `Cc1ccc(S(=O)(=O)c2c[nH]c3ccc(Cl)cc3c2=O)cc1`, -0.42% (inactive).
With `COc1cc(OC)cc(C(=O)NCC(=O)OCc2csc(-c3ccccc3)n2)c1`, the inhibition was 1.99% (inactive).
Under `COc1ccc(OCCCC(=O)Nc2cccc(S(=O)(=O)N3CCCCCC3)c2)cc1` stands 6.07% (inactive); under `Cc1cc2nc3c(=O)[nH]c(=O)nc-3n(C[C@H](O)[C@H](O)[C@H](O)CO)c2cc1C`, 24.1% (active); under `Cc1ccc(CN2CCN(Cc3ccc(OCCO)cc3)CC2CCO)o1` (stereo unspecified), 7.01% (inactive).
`C[N+]1(CCNC(=O)/C=N/O)CCCCC1`: the inhibition is 1.46% (inactive).
For `CCOC(=O)N1CCC(=NNC(N)=O)CC1`, the inhibition was 0.3% (inactive).
Under `OC(c1ccccc1)c1nc(-c2cnc3ccccc3c2)cs1` (stereo unspecified) stands 15.7% (active); under `COC(=O)[C@H](C(C)C)N1CCc2nnn(Cc3ccc(C)cc3)c2-c2ccccc2S1(=O)=O`, 5.12% (inactive); under `Cn1c(CC(=O)NNC(=O)c2ccccc2F)nc2ccccc21`, 14.2% (active).
As for `CCc1nn(-c2cc(Oc3cccc4ccccc34)nc(-c3ccccc3)n2)c(N)c1C#N`, the figure is 4.4% (inactive); as for `CN1CCc2ccccc2C1Cc1ccccc1NC(=O)c1sc2ccccc2c1Cl` (stereo unspecified), -2.71% (inactive).
As for `O=C(NCc1ccccc1)C1CCCN(c2nc3ccsc3c(=O)s2)C1` (stereo unspecified), the figure is -2.86% (inactive); as for `Cc1nnc2n1N=C(c1ccc3c(c1)NC(=O)CO3)CS2`, 15.4% (active).
In the case of `COCCNC(=O)CSc1nc2c(n1-c1ccccc1)CCCC2`, the inhibition was -3.74% (inactive).
Under `Cc1nn(C)cc1N1C(=O)c2cccc3c(N)ccc(c23)C1=O` stands 28.7% (active); under `CC(C)[C@@H](C(=O)OCC(=O)c1ccc2c(c1)NC(=O)CO2)N1C(=O)c2ccccc2C1=O`, -6.7% (inactive).
For `CCc1nc2c(OCCC3CCCCC3)cccn2c1N(C)C(=O)c1ccco1`, the inhibition was -2.4% (inactive).
In the case of `CCO[C@H]1OC(C(=O)N2CCN(Cc3ccccc3)CC2)=C[C@@H](c2cn(C(C)=O)c3ccccc23)[C@@H]1CCCO`, the inhibition was 7% (inactive).
As for `CN(CC(=O)Nc1ccc(F)c(F)c1F)C(=O)C1CC(=O)N(C2CCCC2)C1` (stereo unspecified), the figure is 0.71% (inactive).
As for `COc1cc(OC)c(C(=S)N2CCCC2)cc1OC`, the figure is 2.99% (inactive); as for `Cc1c(C(=O)O)nnn1-c1nonc1N`, 1.32% (inactive); as for `O=C(/C=C/c1ccc([N+](=O)[O-])cc1)NCCSCc1ccco1`, 1.56% (inactive).
Under `COc1ccc(S(=O)(=O)N2CCOCC2)cc1NC(=O)CSc1nnc(NC2CC2)s1` stands -0.34% (inactive); under `OC(c1nc2ccc(F)cc2[nH]1)C(O)c1nc2ccc(F)cc2[nH]1` (stereo unspecified), -4.03% (inactive); under `CCC(C)N1CC(=O)N2Cc3[nH]c4ccccc4c3C[C@H]2C1=O` (stereo partly specified), -0.72% (inactive).
Turning to `CN(Cc1ccccc1)CC(O)COc1ccc(CNCc2cc3ccccc3s2)cc1` (stereo unspecified), the inhibition was 5.14% (inactive).
As for `COc1cccc(N2CC(NC(=O)c3ccc4ccccc4c3)CC2=O)c1` (stereo unspecified), the figure is 6.86% (inactive); as for `Cc1cccc(C)c1Nc1c(-c2ccccc2O)nc2ncccn12`, 2.35% (inactive).
On to `O=C(COC(=O)c1ccc(O)cc1)Nc1nccs1`, for which the inhibition is 6.41% (inactive).
For the compound `COc1ccc(C)cc1NC(=S)N1CCOCC1`, the inhibition was -0.49% (inactive).
Under `CC1(C)C/C(=C(/C#N)C(N)=O)CCO1` stands -4% (inactive).
Consider `O=C(NCCCN1CCCCC1)C1CCCN(c2ncnc3c2nc2n3CCCCC2)C1` (stereo unspecified), for which the inhibition was -0.83% (inactive).
As for `CCn1c(C)nc2c1C(=O)c1ccccc1C2=O`, the figure is -6.92% (inactive).
As for `COc1cc(OC)cc(C(=O)NNC(=O)CNC(=O)c2ccc(Br)o2)c1`, the figure is 3.03% (inactive); as for `C[C@H](CO)N1C[C@H](C)[C@@H](CN(C)S(=O)(=O)c2ccc(F)cc2)Oc2ccc(NC(=O)CCC(F)(F)F)cc2C1=O`, -0.61% (inactive); as for `CC(=O)CC(CC(=O)NC1CCCCC1)c1ccccc1` (stereo unspecified), 4.93% (inactive).
As for `COc1cccc(N2CC(NS(=O)(=O)c3ccc(Cl)cc3)CC2=O)c1` (stereo unspecified), the figure is -2.23% (inactive); as for `O=C(Nc1ccon1)c1sc2ccccc2c1Cl`, 15.2% (active); as for `Nc1nc2n(n1)C(c1ccco1)CC(c1ccc(Cl)c(Cl)c1)N2` (stereo unspecified), -5.38% (inactive).
Turning to `O=C1C(=O)N(CCCN2CCOCC2)C(c2ccc([N+](=O)[O-])cc2)/C1=C(\O)c1ccc2c(c1)OCCO2` (stereo unspecified), the inhibition is -0.14% (inactive).
Consider `COC(=O)[C@]12CCCCC=C1N(Cc1ccc(Cl)cc1Cl)C(=O)[C@H](CC(=O)NCc1cccc3ccccc13)C2`, for which the inhibition was -3.23% (inactive).
